{"source": "paper PMC5470083", "about": "(Molecular imaging, 2016)", "key": {"tau (NFTs) [1]": {"biological_target": "T1, tau (NFTs) (Homo sapiens, UniProt P10636)", "type": "binding", "details": "1 µmol/L compound, human AD slices, n = 3"}, "Aβ fibrils": {"biological_target": "Aβ fibrils", "details": "read-out: Ki for Aβ fibrils; reported values; ref [3],[13]; cited from earlier work"}, "[2]": {"test": "Biodistribution in normal NMRI mice", "type": "in vivo, mouse", "details": "for %ID/g Blood / %ID/g Bone / %ID/g Brain / %ID/g Cerebellum / %ID/g Cerebrum / %ID/g Heart / %ID/g Kidneys / %ID/g Liver / %ID/g Lungs / %ID/g Muscle / %ID/g Pancreas / %ID/g Spleen: iv", "outline": "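Healthy male NMRI mice (30-40 g) under 2.5% isoflurane in O2 received about 0.9 MBq of 18F-labelled tracer by tail vein. They were decapitated at 2, 10, 30 and 60 min PI (n = 4/time point). Blood and organs were weighed and γ-counted. Blood, bone and muscle were taken as 7%, 12% and 40% of body mass. Blood clearance was calculated as the 2 min to 60 min activity ratio.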"}, "[3]": {"test": "Plasma radiometabolite analysis", "type": "in vivo, mouse", "details": "normal mice", "outline": "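NMRI mice under isoflurane (2.5% in O2) received about 3.7 MBq of 18F-labelled tracer via a lateral tail vein. They were decapitated at 2, 10, 30 or 60 min PI (n = 3/time point). EDTA blood was kept on ice and spun at 2330 ×g for 10 min. Plasma (0.5 mL) was spiked with 10 µg authentic unlabelled compound and run on C18 HPLC. Fractions were γ-counted for % intact tracer, reported as mean ± SD.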"}, "[4]": {"test": "Perfused brain radiometabolite analysis", "type": "in vivo, mouse", "details": "normal mice"}, "tau (NFTs) [5]": {"biological_target": "T1, tau (NFTs)", "type": "binding"}, "Aβ": {"biological_target": "Aβ (Homo sapiens, UniProt P05067)", "sequence (P05067 672-711 limits assumed)": "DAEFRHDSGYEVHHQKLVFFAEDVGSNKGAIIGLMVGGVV", "test": "In vitro autoradiography binding inhibition of [11C]PiB on human AD brain slices"}, "PHF tau": {"biological_target": "PHF tau (Homo sapiens, UniProt P10636)", "sequence (P10636 623-695 limits assumed)": "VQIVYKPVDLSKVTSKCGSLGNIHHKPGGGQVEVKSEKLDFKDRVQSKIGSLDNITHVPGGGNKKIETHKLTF", "type": "binding"}, "amyloid plaques": {"biological_target": "amyloid plaques (Homo sapiens, UniProt P05067)", "sequence (P05067 672-711 limits assumed)": "as the sequence (P05067 672-711 limits assumed) above", "type": "binding"}, "NFTs": {"biological_target": "NFTs", "details": "autoradiography on human AD brain tissue sections; ref [8],[11]; cited from earlier work"}, "[6]": {"details": "read-out: % Block ± SD of tracer binding"}}, "note": "Where two headings read alike, the source gives them in different places. Marks after values point to notes of the source that are not given here.", "data": [{"molecule": "CNc1ccc(-c2ccc3ccccc3n2)cc1", "note": "[BF-158, N-Methyl-4-(quinolin-2-yl)benzenamine]", "values": [{"measurement": "% Block ± SD of tracer binding", "setting": "tau (NFTs) [1]; tracer 40 nmol/L [18F]T808", "value": "93 ± 0.0", "unit": "%"}, {"measurement": "Ki", "setting": "Aβ fibrils", "value": "> 5000", "unit": "nM"}]}, {"molecule": "FCCC1CCN(c2ccn3c(n2)nc2ccccc23)CC1", "note": "[T808, 2-[4-(2-fluoroethyl)piperidin-1-yl]pyrimido[1,2-a]benzimidazole]", "values": [{"measurement": "%ID/g Blood", "setting": "[2]; blood, 2 min PI", "value": "1.8 ± 0.1", "unit": "%ID/g"}, {"measurement": "2/60 min activity ratio Blood (clearance from blood)", "setting": "[2]; blood, 2 min to 60 min activity ratio", "value": 2.7}, {"measurement": "%ID/g Blood", "setting": "[2]; blood, 10 min PI", "value": "2.0 ± 0.2", "unit": "%ID/g"}, {"measurement": "%ID/g Blood", "setting": "[2]; blood, 30 min PI", "value": "1.5 ± 0.1", "unit": "%ID/g"}, {"measurement": "%ID/g Blood", "setting": "[2]; blood, 60 min PI", "value": "0.7 ± 0.1", "unit": "%ID/g"}, {"measurement": "%ID/g Bone", "setting": "[2]; 2 min PI", "value": "2.6 ± 0.6", "unit": "%ID/g"}, {"measurement": "%ID/g Bone", "setting": "[2]; 10 min PI", "value": "4.2 ± 0.6", "unit": "%ID/g"}, {"measurement": "%ID/g Bone", "setting": "[2]; 60 min PI", "value": "9.2 ± 6.1", "unit": "%ID/g"}, {"measurement": "%ID/g Brain", "setting": "[2]; brain, 2 min PI", "value": "4.9 ± 0.5", "unit": "%ID/g"}, {"measurement": "2/60 min activity ratio Brain", "setting": "[2]; brain, 2 min to 60 min activity ratio", "value": 18.2}, {"measurement": "%ID/g Brain", "setting": "[2]; brain, 10 min PI", "value": "0.9 ± 0.3", "unit": "%ID/g"}, {"measurement": "%ID/g Brain", "setting": "[2]; brain, 30 min PI", "value": "0.4 ± 0.0", "unit": "%ID/g"}, {"measurement": "%ID/g Brain", "setting": "[2]; brain, 60 min PI", "value": "0.3 ± 0.0", "unit": "%ID/g"}, {"measurement": "%ID/g Cerebellum", "setting": "[2]; 2 min PI", "value": "5.2 ± 0.5", "unit": "%ID/g"}, {"measurement": "%ID/g Cerebellum", "setting": "[2]; 10 min PI", "value": "1.0 ± 0.6", "unit": "%ID/g"}, {"measurement": "%ID/g Cerebellum", "setting": "[2]; 30 min PI", "value": "0.6 ± 0.1", "unit": "%ID/g"}, {"measurement": "%ID/g Cerebellum", "setting": "[2]; 60 min PI", "value": "0.5 ± 0.2", "unit": "%ID/g"}, {"measurement": "%ID/g Cerebrum", "setting": "[2]; 2 min PI", "value": "4.9 ± 0.5", "unit": "%ID/g"}, {"measurement": "%ID/g Cerebrum", "setting": "[2]; 10 min PI", "value": "1.0 ± 0.1", "unit": "%ID/g"}, {"measurement": "%ID/g Cerebrum", "setting": "[2]; 30 min PI", "value": "0.4 ± 0.0", "unit": "%ID/g"}, {"measurement": "%ID/g Cerebrum", "setting": "[2]; 60 min PI", "value": "0.2 ± 0.0", "unit": "%ID/g"}, {"measurement": "%ID/g Heart", "setting": "[2]; 2 min PI", "value": "3.2 ± 0.4", "unit": "%ID/g"}, {"measurement": "%ID/g Heart", "setting": "[2]; 10 min PI", "value": "2.3 ± 0.3", "unit": "%ID/g"}, {"measurement": "%ID/g Heart", "setting": "[2]; 30 min PI", "value": "1.7 ± 0.0", "unit": "%ID/g"}, {"measurement": "%ID/g Heart", "setting": "[2]; 60 min PI", "value": "0.8 ± 0.1", "unit": "%ID/g"}, {"measurement": "%ID/g Kidneys", "setting": "[2]; 2 min PI", "value": "26.3 ± 1.7", "unit": "%ID/g"}, {"measurement": "%ID/g Kidneys", "setting": "[2]; 10 min PI", "value": "12.7 ± 1.7", "unit": "%ID/g"}, {"measurement": "%ID/g Kidneys", "setting": "[2]; 30 min PI", "value": "9.2 ± 2.3", "unit": "%ID/g"}, {"measurement": "%ID/g Kidneys", "setting": "[2]; 60 min PI", "value": "3.6 ± 1.7", "unit": "%ID/g"}, {"measurement": "%ID/g Liver", "setting": "[2]; 2 min PI", "value": "11.8 ± 2.4", "unit": "%ID/g"}, {"measurement": "%ID/g Liver", "setting": "[2]; 10 min PI", "value": "15.1 ± 1.6", "unit": "%ID/g"}, {"measurement": "%ID/g Liver", "setting": "[2]; 30 min PI", "value": "8.3 ± 1.2", "unit": "%ID/g"}, {"measurement": "%ID/g Liver", "setting": "[2]; 60 min PI", "value": "4.2 ± 0.7", "unit": "%ID/g"}, {"measurement": "%ID/g Lungs", "setting": "[2]; 2 min PI", "value": "4.8 ± 0.6", "unit": "%ID/g"}, {"measurement": "%ID/g Lungs", "setting": "[2]; 10 min PI", "value": "3.0 ± 0.3", "unit": "%ID/g"}, {"measurement": "%ID/g Lungs", "setting": "[2]; 30 min PI", "value": "1.8 ± 0.2", "unit": "%ID/g"}, {"measurement": "%ID/g Lungs", "setting": "[2]; 60 min PI", "value": "0.9 ± 0.2", "unit": "%ID/g"}, {"measurement": "%ID/g Muscle", "setting": "[2]; 2 min PI", "value": "1.5 ± 0.5", "unit": "%ID/g"}, {"measurement": "%ID/g Muscle", "setting": "[2]; 10 min PI", "value": "1.0 ± 0.2", "unit": "%ID/g"}, {"measurement": "%ID/g Muscle", "setting": "[2]; 30 min PI", "value": "0.8 ± 0.1", "unit": "%ID/g"}, {"measurement": "%ID/g Muscle", "setting": "[2]; 60 min PI", "value": "3.5 ± 5.5", "unit": "%ID/g"}, {"measurement": "%ID/g Pancreas", "setting": "[2]; 2 min PI", "value": "7.3 ± 2.4", "unit": "%ID/g"}, {"measurement": "%ID/g Pancreas", "setting": "[2]; 10 min PI", "value": "4.0 ± 2.0", "unit": "%ID/g"}, {"measurement": "%ID/g Pancreas", "setting": "[2]; 30 min PI", "value": "2.2 ± 0.5", "unit": "%ID/g"}, {"measurement": "%ID/g Pancreas", "setting": "[2]; 60 min PI", "value": "1.2 ± 0.3", "unit": "%ID/g"}, {"measurement": "%ID/g Spleen", "setting": "[2]; 2 min PI", "value": "16.6 ± 6.7", "unit": "%ID/g"}, {"measurement": "%ID/g Spleen", "setting": "[2]; 10 min PI", "value": "4.9 ± 0.6", "unit": "%ID/g"}, {"measurement": "%ID/g Spleen", "setting": "[2]; 30 min PI", "value": "2.4 ± 0.4", "unit": "%ID/g"}, {"measurement": "%ID/g Spleen", "setting": "[2]; 60 min PI", "value": "1.3 ± 0.3", "unit": "%ID/g"}, {"measurement": "Mean % ± SD of intact tracer, plasma", "setting": "[3]; 2 min after injection, n = 3", "value": "65 ± 8", "unit": "%"}, {"measurement": "Mean % ± SD of intact tracer, plasma", "setting": "[3]; 2 min after injection, n = 3, listed as [^18F]T808", "value": 65, "unit": "%"}, {"measurement": "Mean % ± SD of intact tracer, plasma", "setting": "[3]; 10 min after injection, n = 3", "value": "34 ± 3", "unit": "%"}, {"measurement": "Mean % ± SD of intact tracer, plasma", "setting": "[3]; 30 min after injection, n = 3", "value": "29 ± 3", "unit": "%"}, {"measurement": "Mean % ± SD of intact tracer, plasma", "setting": "[3]; 30 min after injection, n = 3, listed as [^18F]T808", "value": 29, "unit": "%"}, {"measurement": "Mean % ± SD of intact tracer, plasma", "setting": "[3]; 60 min after injection, n = 3", "value": "26 ± 12", "unit": "%"}, {"measurement": "Mean % ± SD of intact tracer, perfused brain", "setting": "[4]; 10 min after injection, n = 3", "value": "88 ± 2", "unit": "%"}, {"measurement": "Mean % ± SD of intact tracer, perfused brain", "setting": "[4]; 10 min after injection, n = 3, listed as [^18F]T808", "value": 88, "unit": "%"}, {"measurement": "Mean % ± SD of intact tracer, perfused brain", "setting": "[4]; 60 min after injection, n = 3", "value": "34 ± 10", "unit": "%"}, {"measurement": "Mean % ± SD of intact tracer, perfused brain", "setting": "[4]; 60 min after injection, n = 3, listed as [^18F]T808", "value": 34, "unit": "%"}, {"measurement": "% Block ± SD of tracer binding", "setting": "tau (NFTs) [1]; tracer 7 nmol/L [18F]T808", "value": "89 ± 0.0", "unit": "%"}, {"measurement": "% Block ± SD of tracer binding", "setting": "tau (NFTs) [5]; 1 µmol/L compound, tracer 28 nmol/L [18F]T807, human AD slices, n = 3", "value": "90 ± 10^b %"}, {"measurement": "inhibition at 1 µM", "setting": "tau (NFTs) [5]; [6]", "value": 90, "unit": "%"}, {"measurement": "% Block ± SD of tracer binding", "setting": "Aβ; 1 µmol/L compound, tracer 66 nmol/L [11C]PiB, human AD slices, n = 3", "value": "17 ± 0.0", "unit": "%"}, {"measurement": "inhibition at 1 µM", "setting": "Aβ; [6]", "value": 17, "unit": "%"}, {"measurement": "inhibition at 1 µM", "setting": "Aβ; read-out: Inhibition of [11C]PiB binding, summary statements", "value": "< 17", "unit": "%"}, {"measurement": "Ki", "setting": "PHF tau", "value": 9.4, "unit": "nM"}, {"measurement": "Ki", "setting": "amyloid plaques", "value": "> 4400", "unit": "nM"}, {"measurement": "Kd", "setting": "NFTs", "value": 22, "unit": "nM"}, {"measurement": "fold higher binding affinity for NFTs over Aβ", "setting": "NFTs", "value": 27, "unit": "fold"}]}]}
